Mdm2 MdmX PPI: disrupts the human Mdm2-MdmX interaction | inhibition, % at 8 µM | SaOS-2 split-luciferase Mdm2/MdmX complementation, luminescence | 3% of 330,000 active | O15151+Q00987;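 active = inhibition of at least 50% at 8 µM in the primary screen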
Dynein cargo inh: dynein cargo transport inhibition; AID 1381; z-score, hits read low; 3617.4 mouse cells, GR-EGFP nuclear translocation imaging; test concentration mostly 20 µM; stimulated with dexamethasone, 1 µM; active compounds read low; 0.47% of 220,000 active;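 active = plate z-score of nuclear minus cytoplasmic receptor signal below a set negative limit, without overly bright fluorescence or cell loss, cut at about -3.5 in these data, passing the limit was not always enough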;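 also: z-score of nuclear minus cytoplasmic ring GR-EGFP intensity difference per well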
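Also added: dexamethasone, 1.0 µM final. Medium: tet-free, stripped-serum medium. Detection: fixed, Hoechst-stained cells imaged at 10x for EGFP. Read-out: nuclear-to-cytoplasmic GR-EGFP distribution per well. Times: induction 48 h, compound 1 h, agonist 30 min.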
UPR CHOP act: apoptotic UPR (CHOP) activation. CHO-CHOP luciferase reporter, luminescence; percent of tunicamycin response over DMSO baseline. activation, % at 10 µM. 0.34% of 330,000 active. AID 449763;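 active = at 10 µM dose, activation of 40% or more, normalized to positive control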;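 also: 100% = tunicamycin at 10 µg/mL and 0% = DMSO alone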
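System: CHO-CHOP luciferase reporter cell line; amount: 500 cells/well; buffer or medium: F12 medium containing 10% fetal bovine serum; incubation: 6 h compound exposure at 37 °C after overnight seeding; measured by: luciferase luminescence after 10 min with Steady-Glo reagent; evaluation: % reporter activation, DMSO baseline versus tunicamycin full activation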
MDM2 E3 inh: inhibitors of human Mdm2 E3 ubiquitin ligase; Q00987; cell-based MDM2 ubiquitination luciferase reporter, 2 h; 0 = plate control, 100 = twice control, blank-subtracted; signal enhancement, % at 5 µM; 0.11% of 210,000 active; AID 1230;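 active = signal enhancement of 30% or more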;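 also: luminescence tracks abundance of the self-degrading MDM2-luciferase fusion protein; higher signal means inhibition of MDM2 E3 ligase activity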
Target sequence (Q00987 whole entry, looked up, the tested form may be a part): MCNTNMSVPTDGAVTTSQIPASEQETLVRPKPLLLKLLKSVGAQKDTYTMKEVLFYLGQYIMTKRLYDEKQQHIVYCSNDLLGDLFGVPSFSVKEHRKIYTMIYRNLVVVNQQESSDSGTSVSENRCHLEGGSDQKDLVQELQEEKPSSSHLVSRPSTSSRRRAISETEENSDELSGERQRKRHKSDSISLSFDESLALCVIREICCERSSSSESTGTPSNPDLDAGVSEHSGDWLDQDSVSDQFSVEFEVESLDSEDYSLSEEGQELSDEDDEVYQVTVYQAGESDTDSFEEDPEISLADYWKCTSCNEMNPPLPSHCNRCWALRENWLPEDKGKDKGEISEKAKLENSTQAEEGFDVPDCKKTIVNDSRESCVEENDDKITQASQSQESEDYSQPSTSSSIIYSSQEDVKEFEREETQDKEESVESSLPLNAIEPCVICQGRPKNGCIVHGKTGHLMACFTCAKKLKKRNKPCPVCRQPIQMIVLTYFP
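Test system: stable mammalian line carrying autodegrading MDM2–luciferase fusion reporter; quantity: 2000 cells in each well; times: 4 h cell settling then 2 h compound exposure, 37 °C; detection: luminescence with SteadyLite reagent, 15 min at room temperature; evaluation: percent signal gain over controls, blank-subtracted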
Beta2AR agonist: activates human beta-2 adrenergic receptor causing internalization. Am2.2-beta2AR cells, FAP receptor internalization, flow cytometry. response, % (concentration not given with the values). P07550. 0.43% of 340,000 active;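 active = response above a set limit, near 3 SD of response in nonfluorescent compounds, cut at about 42% in these data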
XBP1 UPR activ: adaptive UPR (XBP1) activation; CHO-XBP1 luciferase reporter, IRE1-XBP1 UPR activation, luminescence; percent of tunicamycin response, DMSO as zero; activation, % at 20 µM; 0.33% of 330,000 active; AID 463104;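 active = versus positive control, 20 µM dose yields 30% or more activation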;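 also: 100% = tunicamycin at 10 µg/mL and 0% = DMSO only wells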
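Material – CHO cell line with stable XBP1 luciferase reporter · Buffer or medium – F12 plus 10% FBS · Compound – single point, 20 µM final compound, 1% DMSO · Schedule – 16-18 h cell attachment at 37 °C, then 6 h compound exposure · Signal – Steady-Glo luminescence read · Benchmarks – high control tunicamycin 10 µg/mL final, low control DMSO vehicle only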
Mdm2 MdmX conf: human Mdm2/MdmX binding inhibition, confirmed; shares compounds with Mdm2 MdmX PPI; luminescent assay; inhibition, % at 8 µM; 55% of 10,000 active; in the data active = inhibition above about 40%
Full FLuc ctr: inhibits full-length luciferase, flagging false Mdm2/MdmX hits; inhibition, % at 8 µM; 77% of 6,200 active; AID 504607; shares compounds with Mdm2 MdmX PPI; SaOS-2 full-length luciferase counterscreen, luminescence;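 active = mean inhibition at 8 µM reaching about 37%, which flags the compound as non-specific, limit read from the data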;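 also: p53-null SaOS-2 cells with luciferase driven by a doxycycline-inducible promoter; compound on cells about two nights before reading with doxycycline added after day one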
* marks the source's active call; other numbers are inactive results; / = no result given. Rows were chosen to be rich in hits. Some 3.7% of all compounds tested hit in one or more screens of this group.

SMILES	Mdm2 MdmX PPI	Dynein cargo inh	UPR CHOP act	MDM2 E3 inh	Beta2AR agonist	XBP1 UPR activ	Mdm2 MdmX conf	others
COc1ccc(NC(=O)NNC(=O)c2ccc3ccccc3c2O)c(OC)c1	8.2	/	0.4	/	-1.9	-4.0	/
O=C(Nc1ccccc1)c1cc([N+](=O)[O-])ccc1Cl	10.6	0.236	0.6	-6.8	-9.5	-7.7	/
CC(=O)c1cccc(NC(=O)Nc2ccc(C(=O)N3CCCC3)cc2)c1	52.0*	-0.232	-1.8	-9.3	2.6	0.4	36.9
CCN(C[C@H]1N[C@@](CC)(C(=O)OC)[C@H]2C(=O)N(Cc3ccccc3)C(=O)[C@@H]12)S(=O)(=O)c1ccc(C)cc1	8.0	/	0.6	/	3.3	0.0	/
COc1ccc(Oc2c(Cl)cnn(-c3ccc(Cl)c(Cl)c3)c2=O)cc1	85.4*	0.849	4.7	-10.9	25.9	-2.3	-5.8
COc1cc(/C=N/NC(=O)c2ccc(C)nc2)cc([N+](=O)[O-])c1O	13.7	0.553	0.6	-14.4	-0.5	-0.8	/
O=C(/C=C/c1ccco1)NC(=S)Nc1cccc(-c2nc3ccccc3o2)c1	59.5*	0.579	-1.8	-3.5	4.8	2.0	53.0*	Full FLuc ctr=91.7*
CSCc1ccc(C(=O)NC(C)c2cnn(-c3ccccn3)c2C)o1 (stereo unspecified)	-9.9	/	3.0	/	-12.5	-5.6	/
O=C(N/N=C/c1ccsc1)c1cc(-c2ccncc2)nc2ccccc12	51.9*	-0.864	0.2	-0.9	20.9	10.0	38.1	Full FLuc ctr=66.3*
COc1ccccc1NC(=O)c1cc2c(CO)cnc(C)c2oc1=Nc1cc(OC)c(OC)c(OC)c1	-10.8	/	0.7	/	32.1	-5.6	/
COc1ccc(-c2nn(-c3ccccc3)cc2C(=O)NC2CCC(C)CC2)cc1 (stereo unspecified)	27.6	/	3.4	/	-20.2	16.9	/
CCN(CC)S(=O)(=O)c1ccc(C(=O)Nc2nnc(COC)o2)cc1	-2.7	0.445	1.5	-9.5	3.5	0.4	/
CCN(CC(=O)Nc1ccc2c(c1)OCCO2)C(=O)/C=C/c1cccc(C(F)(F)F)c1	1.5	/	0.0	/	-4.6	1.1	/
COC(=O)C1CCN(C(=O)COC(=O)c2oc3ccc(OC)cc3c2C)CC1	5.5	/	0.1	/	2.5	-5.0	/
CCOc1ccc(N2C(=O)Nc3ccccc3C2(O)C(=O)N2CCN(c3ccccn3)CC2)cc1 (stereo unspecified)	-0.2	0.206	1.5	-4.3	-0.8	1.1	/
Fc1ccc(C2=Nn3c(nnc3-c3n[nH]c4c3CCC4)SC2)cc1	76.1*	-0.792	1.8	-5.1	-26.0	4.3	43.9*	Full FLuc ctr=81.8*
COc1ccc2c(c1)C1(Nc3ccccc3-c3nc4ccccc4n31)C(=O)N2C (stereo unspecified)	75.5*	-0.346	-1.5	-3.9	0.7	-1.3	80.5*	Full FLuc ctr=45.6*
COC(=O)C1=C(C(=O)OC)[C@@H]2N(Cc3ccccc3)c3ccccc3[C@@]23C[C@@H](C(=O)OC)N(C(C)=O)C3=N1	-12.3	-0.556	0.5	4.6	7.2	-1.7	/
COC(=O)c1ccsc1NC(=O)c1ccccc1	20.6	-0.63	0.8	-6.4	0.2	8.5	/
COc1cc(/C=C/C(=O)c2ccc(O)cc2)ccc1OCC#N	87.1*	0.785	1.5	8.7	13.1	-4.0	78.0*	Full FLuc ctr=35.9
Cc1cccc(OCC(=O)Nc2ccccc2N2CCN(C(=O)C(C)C)CC2)c1C	100.3*	-0.0678	9.7	7.8	7.7	-5.1	6.5
O=c1oc2ccccc2cc1-c1cn2ccccc2n1	76.1*	-0.379	-8.8	-78.4	-5.3	-9.8	62.1*	Full FLuc ctr=72.0*
COc1ccc(C2=CC(=O)CC(c3ccc(OC)cc3)C2)cc1 (stereo unspecified)	-31.8	-0.617	1.5	1.2	-3.6	1.4	/
CC1CCCN(c2ccc(C(=O)NCc3ccccc3)cn2)C1 (stereo unspecified)	-78.8	-0.622	5.7	5.5	1.0	19.4	/
Cc1ccc(N(C(=O)Cn2nnc(-c3ccc(C)o3)n2)C(C(=O)NC2CCCC2)c2ccncc2)cc1 (stereo unspecified)	55.0*	/	-0.6	/	2.2	-1.7	20.9

Assay outcomes deposited in PubChem BioAssay by several laboratories.
